In ChEMBL document CHEMBL1134348, “Novel glucocorticoid antedrugs possessing a 17beta-(gamma-lactone) ring” (J Med Chem, 2001):

Legend:
[1] = tested on: Rattus norvegicus; test: Inhibition of rat ear edema as percentage change in mean weight (54.86 +/- 1.35 mg) from control group of 55.67+/-1.22 mg at 6.25 ug dose; type: functional
[2] = tested on: Rattus norvegicus; test: Inhibition of rat ear edema as percentage change in mean weight (56.03 +/- 1.41 mg) from control group of 55.67+/-1.22 mg at 1.56 ug dose; type: functional
[3] = tested on: Rattus norvegicus; test: Inhibition of rat ear edema as percentage change in mean weight (44.05+/-1.18 mg) from control group of 55.67+/-1.22 mg at 100 ug dose; type: functional
[4] = % stability in krebs buffer after 60 minutes.; type: physicochemical; settings: Krebs buffer; read-out: Stability
How it was run: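 Test compound, at a final concentration of 30 ug/mL, was spiked into Krebs buffer at 37 °C for 60 min, then quenched with 2 M citric acid. Supernatant was analysed by reversed-phase HPLC with UV detection at 240 nm and an internal standard, in duplicate. The read-out was % compound remaining.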

[5] = % stability in human plasma after 60 minutes.; type: ADME, organism-based; settings: plasma, read-out: Stability
How it was run: (§1)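 Pooled heparinized plasma from 4 volunteers was incubated at 37 °C with test compound at a final concentration of 30 ug/mL, with DMSO-only controls. The reaction was stopped with 2 M citric acid at 10 and 60 min, with a zero-time sample. Supernatants were analysed by reversed-phase HPLC at 240 nm against an internal standard, in duplicate, and reported as % compound remaining.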

[6] = % stability in human plasma after 10 minutes.; type: ADME, organism-based; settings: plasma, read-out: Stability; how it was run: as §1
[7] = half life in human plasma.; type: ADME, organism-based
How it was run: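 Pooled heparinised plasma from 4 volunteers, stored at −20 °C; compound spiked to final 30 ug/mL at 37 °C. Half-life taken from additional time points in this incubation; reaction stopped with 2 M citric acid, samples frozen overnight and centrifuged. Supernatant analysed by reverse-phase HPLC with UV at 240 nm, internal standard dexamethasone or hydrocortisone; duplicates.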

[8] = tested on: Rattus norvegicus; test: Inhibition of rat ear edema as percentage change in mean weight (50.65 +/- 1.18 mg) from control group of 55.67+/-1.22 mg at 25 ug dose; type: functional

Q: With `CC1(C)O[C@@H]2CC3C4C[C@H](F)C5=CC(=O)C=C[C@]5(C)[C@@]4(F)[C@@H](O)C[C@]3(C)[C@]2(SC2CCOC2=O)O1` (stereo partly drawn) as the compound, how does the Decrease [1] read?
A: 1.46%

Q: And the Decrease [2]?
A: 0%

Q: What about the Decrease [3] of the same compound?
A: 20.9%

Q: And the remaining at 1 h [4]?
A: 74%

Q: What about the remaining at 1 h [5] of the same compound?
A: 0%

Q: And the remaining at 10 min [6]?
A: 24%

Q: What about the half-life [7] of the same compound?
A: 4 min

Q: And the Decrease [8]?
A: 9.01%
